Laboratory results published in publication PMC6500440 (International Journal of Nanomedicine, 2019).
Where two headings read alike, the source gives them in different places. Blank lines part the entries; values can stand above or below the molecule they belong to.

Tests used:
[1] = Dynamic light scattering particle size; format: physicochemical
Outline: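 LUVs (POPC or egg sphingomyelin) were made by drying the chloroform stock under nitrogen, hydrating in 10 mM sodium phosphate pH 7.4, doing 5–7 freeze-thaw cycles, and extruding 10× through 100 nm membranes (25°C POPC, 45°C eSM). For sHDL, 5.0 mg/mL lipid and peptide solutions were mixed 1:1 wt/wt (~3.75:1 molar). Samples were diluted to 1.0 mg/mL peptide, and intensity- and volume-weighted distributions were read at 25°C.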

[2] = cited from earlier work
[3] = Lipid solubilization assay; format: physicochemical; conditions: 5.0 mg/mL LUVs in 10 mM sodium phosphate buffer pH 7.4, before addition of 22A peptide
Outline: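 Phospholipid (POPC or egg sphingomyelin) chloroform stock was dried under nitrogen and hydrated in 10 mM sodium phosphate, pH 7.4. It then went through 5–7 freeze-thaw cycles and was extruded 10 times through 100 nm membranes, at 25°C for POPC and 45°C for eSM. The 5.0 mg/mL LUV suspension was read for turbidity as UV absorbance at 600 nm on a microplate spectrophotometer.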

[4] = Gel permeation chromatography; format: physicochemical
Outline: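 Test peptide alone in buffer, no phospholipid, at 1, 5 and 10 mg/mL; one condition also incubated at 50°C. Analysed by size-exclusion GPC on a TSK G3000SWx column (7.8 mm×30 cm), eluted with PBS at 1.0 mL/min at ambient temperature, UV detection at 220 nm. Molecular weight was assigned from retention time.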

[5] = molecular target: the molecule itself; assay: SEC + other: dynamic light scattering
[6] = lipid LUV + 22A 1:1 wt/wt incubated 24 hr at 25°C
[7] = as restated in Results, no reference given
[8] = 22A 1 mg/mL in buffer without phospholipid, after incubation at 50°C
[9] = 22A in buffer without phospholipid, before dissociation

LUV diameter ([1]; extruded LUVs, 5.0 mg/mL solutions, before addition of 22A peptide): 120 nm
DLS volume (distribution, %): LUV [1, 6]: 0.1%
DLS volume (distribution, %): sHDL [1, 6]: 99.9%
DLS intensity (size, nm): LUV ([1]; lipid LUV + 22A 1:1 wt/wt incubated 24 hr at 25°C, remaining liposomes): 137.3 nm
DLS volume (distribution, %): sHDL ([1]; lipid LUV + 22A 1:1 wt/wt incubated 24 hr at 37°C): 100%
DLS volume (distribution, %): sHDL ([1]; lipid LUV + 22A 1:1 wt/wt incubated 24 hr at 50°C): 100%
UV 600 nm absorbance (turbidity) of LUV solution [3]: 0.26
Molecule: CCCCCCCC/C=C\CCCCCCCC(=O)O[C@H](COC(=O)CCCCCCCCCCCCCCC)COP(=O)([O-])OCC[N+](C)(C)C [POPC, 1-palmitoyl-2-oleoyl-sn-glycero-3-phosphocholine]
transition temperature (Tm) [2, 7]: −2 °C
transition temperature (Tm) [2]: −2 °C

GPC retention time of monomeric peptide [4, 8]: 14.9 min
molecular weight corresponding to GPC retention time, monomeric peptide [4, 8]: ~ 2500 Da
association state of peptide without lipid ([4]; 22A in buffer without phospholipid, 1, 5 and 10 mg/mL, initial, GPC and DLS): self-associated
GPC retention time of self-associated peptide [4, 9]: 9.6 min
molecular weight corresponding to GPC retention time, self-associated peptide [4, 9]: ~ 145,000 Da
Molecule: PVLDLFRELLNELLEALKQKLK [22A]

Molecule: synthetic sphingomyelin [sSM]
transition temperature (Tm) [2, 7]: approximately 40 °C

Molecule: PVLDLFRELLNELLEALKQKLK [ESP-24218 peptide (22A), ApoA-I-mimetic peptide]
binding result [5]: binds
